Activity calls are given as the source filed them. No cut-off for these calls is given here.
What was measured:
T47D [1] = experiment: (§1) Induction of cell cycle arrest at cytokinesis in human T47D cells at 5 umol/L preincubated for 24 hrs followed by extensive compound washout and subsequent culturing in compound-free media measured upto 120 mins by immunofluorescence staining based analysis; type: functional; conditions: dose 5.0 µmol/L
Summary of the method: (§2)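 T-47D cells were treated at 37°C with 5 µmol/L for 24 h, washed extensively, then cultured in DMEM with 10% FBS for 30, 60 and 120 min. α- and γ-tubulin were detected by immunofluorescence with DAPI, imaged at 400×. The control was a 24 h preincubation with 5 µmol/L RO-3306. One of 2 experiments.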

MCF7 [2] = experiment: Induction of polyploidy in human MCF7 cells assessed as cells with 8N chromosome contents at 5 uM incubated for 24 hrs by PI staining based flow cytometry (reference value: 0); type: functional
T47D [3] = experiment: Induction of apoptosis in human T47D cells assessed as viable cells at 5 umol/L incubated for 3 days by Annexin V/PI staining based flow cytometry (reference value: 95.7 %); type: functional; conditions: 72 h, dose 5 µmol/L, time 3 day, read-out: Activity
T47D [4] = experiment: Induction of polyploidy in human T47D cells assessed as cells with 2N chromosome contents at 5 uM incubated for 48 hrs by PI staining based flow cytometry (reference value: 48); type: functional
T47D [5] = experiment: Induction of apoptosis in human T47D cells assessed as early cells at 5 umol/L incubated for 3 days by Annexin V/PI staining based flow cytometry (reference value: 0.8 %); type: functional; conditions: dose 5 µmol/L; time 3 day; at 5 µM
ZR-75-1 [6] = experiment: Induction of polyploidy in human ZR-75-1 cells at 5 umol/L incubated for 72 hrs by microscopic analysis relative to control; type: functional; conditions: dose 5 µmol/L, at 5 µM
Summary of the method: (§3)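 Cells stained with Hema-3 and photographed under a light microscope with CCD camera. Polyploid cells scored as percent of the population.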

[7] = (§4) Effect on bleomycin resistance in human T47D cells with compound-induced polyploidy assessed as change in bleomycin-induced cytotoxicity by measuring increase in bleomycin IC50 at 5 umol/L preincubated for 72 hrs followed by compound washout and subsequent bleomycin treatment for 72 hrs by MTS assay; type: functional, cell-based
T47D [8] = experiment: as §1, with “metaphase” for “cytokinesis”, “cells assessed as disorganization of multipolar mitotic spindles” for “cells”, “3 days” for “120 mins”; type: functional; conditions: dose 5.0 µmol/L
T47D [9] = experiment: Inhibition of clonogenic growth in human T47D cells incubated for 10 days by Hema-3 staining based microscopy; type: functional, cell-based; conditions: dose 1-5 µmol/L, time 10.0 day
Summary of the method: (§5)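 Colonies were stained with Hema-3, photographed under a microscope with a CCD camera, counted in duplicate, and expressed as % of control. Results are shown from 1 of 2 experiments.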

[10] = as §4, with “paclitaxel” for “bleomycin”, “paclitaxel-induced” for “bleomycin-induced”; type: functional, cell-based
T47D [11] = experiment: Induction of polyploidy in human T47D cells assessed as cells with 16N chromosome contents at 5 uM incubated for 72 hrs by PI staining based flow cytometry (reference value: 0); type: functional
T47D [12] = experiment: Cytotoxicity against human T47D cells at 1 to 2.5 umol/L incubated for 72 hrs by MTS assay; type: functional, cell-based; conditions: dose 1-2.5 µmol/L
T47D [13] = experiment: Induction of polyploidy in human T47D cells with RON-/- at 5 umol/L incubated for 72 hrs by microscopic analysis (reference value: 83.5 %); type: functional; conditions: dose 5 µmol/L, at 5 µM
Summary of the method: (§6)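 Cells (2 106 per 60-mm dish) transiently transfected for 48 hours with 1 nmol/L scrambled or RON-specific siRNA, with knockdown confirmed by anti-RON Western blot. […] Polyploidy monitored and photographed by microscopy, with untransfected and scrambled-siRNA cells as comparators.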

T47D [14] = experiment: Disruption of microtubule dynamics in human T47D cells assessed as condensed irregular-shaped chromosomes at 5 umol/L incubated for 24 hrs by immunofluorescence staining based analysis; type: functional, cell-based; conditions: dose 5.0 µmol/L
Summary of the method: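 T-47D cells (1 × 10^6/dish) in RPMI-1640 with 5% FBS were treated with or without 5 µmol/L for 24, 48 and 72 h. Cells were fixed in cold acetone and stained with mouse anti-α-tubulin or anti-γ-tubulin, then an FITC anti-mouse IgG secondary, plus DAPI. Fluorescence microscopy, 200× magnification.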

MCF7 [15] = experiment: Induction of polyploidy in human MCF7 cells assessed as cells with 4N chromosome contents at 5 uM incubated for 72 hrs by PI staining based flow cytometry (reference value: 36); type: functional
ZR-75-1 [16] = experiment: Inhibition of clonogenic growth in human ZR-75-1 cells incubated for 10 days by Hema-3 staining based microscopy; type: functional, cell-based; conditions: dose 1-5 µmol/L, time 10.0 day; summary of the method: as §5
ZR-75-1 [17] = experiment: Induction of apoptosis in human ZR-75-1 cells assessed as rate of apoptotic cell death at 5 umol/L by annexin V/PI staining based flow cytometry relative to control; type: functional; conditions: dose 5 µmol/L; at 5 µM
ZR-75-1 [18] = experiment: Induction of polyploidy in human ZR-75-1 cells with RON-/- by microscopic analysis; type: functional, cell-based; summary of the method: as §6
MCF7 [19] = experiment: Induction of polyploidy in human MCF7 cells at 5 to 10 umol/L incubated for 72 hrs by microscopic analysis relative to control; type: functional; conditions: dose 5-10 µmol/L, at 5 to 10 µM; summary of the method: as §3
ZR-75-1 [20] = experiment: Induction of polyploidy in human ZR-75-1 cells assessed as cells with 2N chromosome contents at 5 uM incubated for 24 hrs by PI staining based flow cytometry (reference value: 48); type: functional
MCF7 [21] = experiment: Cytotoxicity against human MCF7 cells at 1 to 2.5 umol/L incubated for 72 hrs by MTS assay; type: functional, cell-based; conditions: dose 1-2.5 µmol/L
MCF7 [22] = experiment: Induction of apoptosis in human MCF7 cells assessed as viable cells at 5 umol/L incubated for 3 days by Annexin V/PI staining based flow cytometry (reference value: 98.1 %); type: functional; conditions: MCF7, 72 h, dose 5 µmol/L, time 3 day, read-out: Activity
ZR-75-1 [23] = experiment: Induction of polyploidy in human ZR-75-1 cells assessed as cells with 8N chromosome contents at 5 uM incubated for 48 hrs by PI staining based flow cytometry (reference value: 0); type: functional
T47D [24] = experiment: Induction of apoptosis in human T47D cells assessed as late cells at 5 umol/L incubated for 3 days by Annexin V/PI staining based flow cytometry (reference value: 2.9 %); type: functional; conditions: dose 5 µmol/L; time 3 day; at 5 µM
ZR-75-1 [25] = experiment: Induction of polyploidy in human ZR-75-1 cells assessed as cells with 8N chromosome contents at 5 uM incubated for 24 hrs by PI staining based flow cytometry (reference value: 0); type: functional
[26] = as §4, with “ZR-75-1” for “T47D”; type: functional, cell-based
ZR-75-1 [27] = experiment: Induction of apoptosis in human ZR-75-1 cells assessed as viable cells at 5 umol/L incubated for 3 days by Annexin V/PI staining based flow cytometry (reference value: 95 %); type: functional; conditions: ZR-75-1, 72 h, dose 5 µmol/L, time 3 day, read-out: Activity
T47D [28] = experiment: as §1, with “metaphase” for “cytokinesis”, “cells assessed as disorganization of multipolar mitotic spindles” for “cells”; type: functional; conditions: dose 5.0 µmol/L; summary of the method: as §2
ZR-75-1 [29] = experiment: Cytotoxicity against human ZR-75-1 cells at 1 to 2.5 umol/L incubated for 72 hrs by MTS assay; type: functional, cell-based; conditions: dose 1-2.5 µmol/L

## CCOc1ccn(-c2ccc(F)cc2)c(=O)c1C(=O)Nc1ccc(Oc2ccnc(N)c2Cl)c(F)c1 [BMS-777607]
T47D [1]
  Activity: Active
MCF7 [2]
  Activity: 14
T47D [3]
  viability at 5 µM: 87.3%
T47D [4]
  Activity: 7.4
T47D [5]
  Activity: 2.2%
ZR-75-1 [6]
  Activity: 82%
[7]
  IC50: 2720 nM
T47D [8]
  Activity: Active
T47D [9]
  inhibition: Dose-Dependent Effect
[10]
  IC50: 31.6 nM
T47D [11]
  Activity: 18.5
T47D [12]
  Activity: inactive
T47D [13]
  Activity: 79.4%
T47D [14]
  Activity: Active
MCF7 [15]
  Activity: 41
ZR-75-1 [16]
  inhibition: Dose-Dependent Effect
ZR-75-1 [17]
  Activity: 9.7%
ZR-75-1 [18]
  Activity: Active
MCF7 [19]
  Activity: 36%
ZR-75-1 [20]
  Activity: 15.5
MCF7 [21]
  Activity: inactive
MCF7 [22]
  viability at 5 µM: 97.3%
ZR-75-1 [23]
  Activity: 20
T47D [24]
  Activity: 8.1%
ZR-75-1 [25]
  Activity: 14
[26]
  IC50: 2260 nM
ZR-75-1 [27]
  viability at 5 µM: 88.5%
T47D [28]
  Activity: Active
ZR-75-1 [29]
  Activity: inactive

Reference: ChEMBL document CHEMBL5653613 (Mol Cancer Ther, 2013)
